In the library only some 4.5% were active in any assay of this set; here they are far more common.
TAAR1 ag = human TAAR1 agonists, primary screen, Fluo-8 calcium fluorescence, CHO RD-HGA16 cells; Trace amine-associated receptor 1 (Homo sapiens), Q96RJ0; vehicle wells 0%, saturating PEA agonist 100%; activation, % at 3 µM; actives 0.99% (n = 360,000);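 active means activation above the mean activation of all test compounds in the run plus 3 SD, cut at about 38% in these data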
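Assay system: CHO-derived RD-HGA16 cells with stable Gα16 and human TAAR1; timing: 17-24 h seeding, 75 min 37 °C dye, 30 min RT; read-out: % activation from peak over basal fluorescence ratio, DMSO-to-PEA scaled; measured by: kinetic Fluo-8 calcium fluorescence; benchmarks: low control DMSO, high control PEA (EC100); doses: 3 µM single concentration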
TAAR1 antag = human TAAR1 antagonists, primary screen, Fluo-8 calcium fluorescence, CHO RD-HGA16 cells; Trace amine-associated receptor 1 (Homo sapiens), Q96RJ0; antagonist; inhibition, % at 3 µM; actives 1.5% (n = 360,000); AID 624466, 2012;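 active means inhibition above a per-plate cutoff, the mean inhibition of test compounds on that plate plus 3 SD, cut at about 49% in these data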;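 further: 0% = DMSO plus EC80 beta-PEA response and 100% = DMSO alone without agonist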
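Test system – hTAAR1-expressing CHO RD-HGA16 cells, Gα16-coupled · Also added – β-PEA at EC80 concentration, post-compound challenge · Compound – 3 µM, single point · Incubation – dye loading 75 min at 37 °C, then 30 min room temperature · Measured by – Fluo-8 intracellular calcium dye fluorescence, real-time kinetic reads · Benchmarks – vehicle and agonist controls · Replicates – singlicate, one well per test compound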
GPR7 antag = GPR7 receptor antagonists, primary screen, cell-based, fluorescence, single concentration | Neuropeptides B/W receptor type 1 (Homo sapiens), P48145 | GPR7-expressing cells, fluorescence antagonist assay | inhibition, % at 4.4 µM | actives 1.1% (n = 290,000); in the data active means inhibition above about 16%, passing the limit was not always enough;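 further: cells stimulated with the agonist NPW; 0% = agonist with vehicle and 100% = vehicle without agonist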
Target sequence (P48145 whole entry, looked up): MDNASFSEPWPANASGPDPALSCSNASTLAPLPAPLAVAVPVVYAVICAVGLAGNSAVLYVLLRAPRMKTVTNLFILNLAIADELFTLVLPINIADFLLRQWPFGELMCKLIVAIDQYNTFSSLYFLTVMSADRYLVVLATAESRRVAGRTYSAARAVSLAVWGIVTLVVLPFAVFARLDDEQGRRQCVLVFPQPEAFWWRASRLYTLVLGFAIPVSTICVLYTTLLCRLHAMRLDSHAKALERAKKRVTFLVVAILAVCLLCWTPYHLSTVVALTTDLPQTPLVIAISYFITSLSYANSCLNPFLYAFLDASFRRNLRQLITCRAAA
CHO parental Ca = ATP-evoked calcium signal inhibitors, parental CHO, primary screen, counter-screen for OX1R antagonist project, cell-based, fluorescence, Fluo-8 calcium dye; parental CHO-K1, ATP-induced calcium, Fluo-8 fluorescence; inhibition, % at 5.6 µM; actives 0.63% (n = 330,000); AID 463079, 2010;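 active means inhibition above that plate's mean sample inhibition plus 3 SD, cut at about 26% in these data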;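 further: 0% = ATP-challenged DMSO wells and 100% = DMSO wells without ATP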
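Assay system: untransfected parental CHO cell line. Also added: ATP agonist challenge. Dosing: one dose, 5.6 µM nominal. Measured by: Fluo-8 fluorescence. Read-out: % inhibition. Benchmarks: ATP wells versus no-ATP DMSO wells. Repeats: no replicates.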
OX1R antag-1 = OX1R (HCRTR1) antagonists, primary screen, fluorescence, CHO/OX1R cells, Fluo-8 calcium, orexin A. actives 0.43% (n = 330,000). Fluo-8 calcium fluorescence. AID 434989, 2010. inhibition, % at 5 µM;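 active means inhibition above its plate's threshold, mean inhibition of all tested compounds on the plate plus 3 SD, cut at about 37% in these data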;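 further: 0% = orexin A challenge wells and 100% = SB-334867-A antagonist wells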
OX1R antag-2 = antagonists of human orexin 1 receptor (OX1R); actives 1.8% (n = 330,000); Orexin/Hypocretin receptor type 1 (Homo sapiens), O43613; AID 485270, 2010; inhibition, % at 6.6 µM; OX1R-expressing cells, FRET antagonist read-out; in the data active means inhibition mostly above about 38%, no sharp cut-off; inactive means mostly below about 40%;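 further: 0% = agonist challenge alone and 100% = reference antagonist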
* marks the source's active call; other numbers are inactive results; / = not tested or not shown.

SMILES | TAAR1 ag | TAAR1 antag | GPR7 antag | CHO parental Ca | OX1R antag-1 | OX1R antag-2
Cc1ccc(C)c(-c2cc(C(=O)NNC(=S)NCC(C)C)c3ccccc3n2)c1 | 8.1 | 50.4* | -9.4 | -5.3 | -10.8 | 50.8
C[C@@H]1C=CCCO[C@]12C(=O)N(CC1CC1)c1ccccc12 | -0.3 | -34.5 | / | / | / | /
CN1C(=O)CSc2ccc(NC(=O)N3CCOCC3)cc21 | 8.4 | 7.1 | 0.6 | -12.1 | -18.9 | 9.4
CC(C)(C)c1cc(-c2n[nH]c(=S)n2-c2ccccc2F)n[nH]1 | 13.0 | -1.7 | -13.8 | 2.7 | -6.9 | 6.5
Cc1cc(OC2CCCCC2)nc(NCc2ccccc2)n1 | 2.2 | -19.0 | 0.5 | -27.4 | -32.0 | 9.7
Cc1noc(C)c1COC(=O)c1ccc(F)c(S(=O)(=O)N2CCCCC2)c1 | 4.7 | 19.5 | -7.2 | -9.1 | -34.5 | 5.3
CC1CC(C)(C)Nc2ccc(OC(=O)c3ccco3)cc21 (centres undefined) | 5.8 | -14.9 | -0.4 | -3.8 | -8.5 | 69.1*
CCCc1nc2ccc(C(=O)OC)cn2c1Cc1ccccc1OC | -1.7 | 5.2 | / | / | / | /
O=C(COc1ccc(S(=O)(=O)N2CCOCC2)cc1)Nc1ccc(Br)cc1 | 11.2 | 43.5 | / | -8.8 | -9.0 | 5.2
CC(C)(C)c1ccc(-c2cn(-c3ccc(Br)cc3)c3[n+]2CCCS3)cc1 | 6.1 | 14.8 | 55.6* | / | / | /
Fc1ccc(CNCc2ccccc2Cl)cc1 | 1.2 | 0.9 | 19.1* | 6.6 | -2.6 | 8.3
CC1(C)NC(=O)NC2(C)NC(=O)NC(C)(C)C12 (centres undefined) | 12.1 | 0.9 | 15.5 | -3.1 | -8.0 | -4.5
C=CCOc1ccc(/C=C2/C(=O)ON=C2C)cc1OC | 38.5* | 18.5 | -8.2 | -13.5 | -23.0 | 5.6
CCC(=O)c1ccc(OCC(=O)OCC(=O)N(CCC#N)c2ccc3c(c2)OCCO3)cc1 | 7.8 | 21.7 | / | 44.3* | 26.1 | 2.2
CC(C)Cn1c(N)c(C(=O)COC(=O)c2cc3ccccc3cc2O)c(=O)n(C)c1=O | 3.5 | 24.6 | / | -0.9 | 25.2 | 12.3
COc1ccc(N2C(=O)C(Cl)=C(Nc3ccccc3O)C2=O)cc1 | 11.1 | 49.1* | 3.1 | -1.1 | -14.3 | 29.6
O=C(NCc1cccnc1)c1ccc(COc2ccc(Cl)cc2Cl)o1 | 5.7 | 3.5 | -2.6 | -9.8 | -18.3 | 16.4
O=[N+]([O-])c1c(N2CCN(CCO)CC2)nc2ccccn12 | 0.1 | -5.7 | -0.5 | -3.0 | -7.6 | 70.2*
c1ccc2c(CCNc3ncnc4nc[nH]c34)cccc2c1 | 25.2 | 67.3* | 8.4 | 33.5* | 28.3 | 22.4
COCc1cc(C)nc(SCC(=O)Nc2cccc3cccnc23)c1C#N | 0.4 | -6.0 | -2.6 | -8.4 | -2.0 | 52.5*
COc1ccc(NC(=O)c2ccc(NC(=O)CCS(=O)(=O)c3cccs3)cc2)cc1 | 22.0 | 53.0* | -1.7 | 5.0 | -6.8 | 16.6
COc1ccccc1-c1nnc(-c2ccc(N3CCOCC3)cc2)o1 | 6.2 | 4.0 | 0.4 | -8.2 | -9.8 | 74.5*
O=C(Cc1c[nH]c2ccccc12)Nc1ccc(Nc2cccnc2)c(-c2ccc(OC(F)(F)F)cc2)c1 | 4.8 | 43.8 | / | / | / | /
CC1C/C(=C/c2ccncc2)C(=O)/C(=C/c2ccncc2)C1 (centres undefined) | -0.3 | -5.5 | 24.4* | 13.5 | -5.9 | 32.6
COc1ccc(CNCc2cc3c(cc2[N+](=O)[O-])OCO3)cc1 | 0.0 | -11.4 | 7.5 | -17.6 | -14.2 | 43.8*

Assay outcomes deposited in PubChem BioAssay by The Scripps Research Institute Molecular Screening Center.
